Assay outcomes: PubChem, Johns Hopkins Ion Channel Center
hERG protect: hERG (human) protection from proarrhythmic block. CHO-hERG, FluxOR thallium flux, dofetilide IC70 present. hit rate 0.51% among 310,000. AID 1511. activation (rescue from dofetilide block), less the hit threshold, % at 10 µM;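 active = activation above the mean of controls blocked by dofetilide plus 5 SD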;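 also: thallium influx through hERG after potassium depolarization seen as dye fluorescence rise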
Kir21 inh: Kir2.1 (mouse) channel inhibition; P35561; HEK293-Kir2.1, FluxOR thallium flux fluorescence; hits give low values; B-score at 10 µM; hit rate 0.85% among 310,000; AID 1672;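 active = fluorescence ratio B-score at or below minus 3 SD of library scores, with starting-brightness B-score within 2 SD, cut at about -4.2 in these data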;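 also: channel flux triggered by added potassium and thallium sulfate stimulus; B-score of peak minus minimum fluorescence over baseline after thallium stimulus; more negative B-score means stronger Kir2.1 block with less thallium influx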
KCNK3 inh: human KCNK3 channel inhibition, primary screen | O14649 | hit rate 0.84% among 340,000 | CHO-KCNK3 thallium flux, FluxOR fluorescence; hits give low values | AID 602410 | B-score at 10 µM;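 active = B-score under library mean minus 4 SD, starting fluorescence ratio at most library mean plus 5 SD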;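 also: more negative B-score means stronger inhibition of thallium flux through KCNK3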
KCNK9 inh: inhibitors of human KCNK9 two-pore domain potassium channel; hit rate 1.2% among 310,000; B-score at 10 µM; HEK293 KCNK9, FluxOR thallium flux fluorescence; hits give low values;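 active = ratio B-score over 3 SD below the library mean, with starting fluorescence within 5 SD of its mean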;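 also: negative B-score means less thallium flux so channel inhibition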
KCNQ1 block: human KCNQ1 channel inhibition; P51787; B-score at 10 µM; hit rate 1.3% among 310,000; AID 2642; CHO-K1 KCNQ1, FluxOR thallium flux fluorescence; hits give high values;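 active = compounds whose thallium flux B-score, printed positive for inhibition, exceeds three library SD while starting fluorescence stays within three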;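 also: channel opened by potassium depolarization with thallium stimulus after 20 min compound exposure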
Target sequence (P51787 whole entry, looked up): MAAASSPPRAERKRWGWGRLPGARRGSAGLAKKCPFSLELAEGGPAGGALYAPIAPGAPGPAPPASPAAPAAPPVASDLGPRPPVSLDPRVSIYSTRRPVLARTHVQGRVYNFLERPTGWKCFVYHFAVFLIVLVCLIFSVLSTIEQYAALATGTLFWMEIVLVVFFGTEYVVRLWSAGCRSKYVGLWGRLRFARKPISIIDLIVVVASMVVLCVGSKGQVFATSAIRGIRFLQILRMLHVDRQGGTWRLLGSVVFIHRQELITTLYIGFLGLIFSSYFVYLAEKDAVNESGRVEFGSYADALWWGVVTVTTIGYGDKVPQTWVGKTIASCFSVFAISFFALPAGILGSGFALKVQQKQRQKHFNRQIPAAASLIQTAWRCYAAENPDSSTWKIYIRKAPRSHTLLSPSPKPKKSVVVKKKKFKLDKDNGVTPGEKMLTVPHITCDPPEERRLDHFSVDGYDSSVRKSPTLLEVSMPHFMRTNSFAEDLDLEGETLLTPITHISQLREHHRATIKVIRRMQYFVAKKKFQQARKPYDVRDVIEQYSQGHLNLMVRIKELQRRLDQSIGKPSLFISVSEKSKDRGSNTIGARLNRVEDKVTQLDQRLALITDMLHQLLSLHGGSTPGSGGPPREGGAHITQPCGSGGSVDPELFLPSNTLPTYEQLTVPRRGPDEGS
KCNQ1 act: human KCNQ1 channel potentiation or activation. CHO-K1 KCNQ1, thallium flux FluxOR fluorescence; hits give high values. hit rate 0.35% among 310,000. B-score at 10 µM;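 active = fluorescence ratio B-score, a plate-corrected score, at least three library SD, with initial intensity B-score within 5 SD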
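Assay system: CHO-K1 cells stably expressing KCNQ1. Medium: assay buffer for compound exposure, DMSO matched across wells. Timing: 37 °C overnight plating, 90-min dark dye load, 20-min compound pretreatment. Signal: kinetic FluxOR fluorescence, 10 s baseline plus 110 s post-stimulus.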
KCNK3 confirm: confirmation of human KCNK3 two-pore domain potassium channel inhibitors. AID 651638. CHO-KCNK3 thallium flux, FluxOR fluorescence; 0% buffer, 100% carvedilol maximal block. shares compounds with KCNK3 inh. ratio percent of control, % at 10 µM. hit rate 99% among 2,400;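 active = ratio percent of control, averaged over triplicates, above buffer control mean plus 5 SD, cut at about 64% in these data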;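 also: ratio is the fluorescence rise from min to max over baseline after thallium stimulus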
KCNK3 uninduced: counter-screen for KCNK3 inhibitors: effect in non-induced cells | shares compounds with KCNK3 inh | non-induced KCNK3 parental cells, FluxOR thallium flux; hits give low values | thallium flux ratio (lower = more inhibition) at 10 µM | hit rate 40% among 2,400;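 active = thallium flux ratio, averaged over three wells, more than 5 SD below the buffer control mean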;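 also: host cells are CHO cells without KCNK3 induction; ratio is peak minus trough fluorescence over baseline then normalized to buffer controls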
* marks the source's active call; other numbers are inactive results; i = inactive; · = no result shown. The list is not random: actives were taken first. Their share in the collection is about 3.7%.

SMILES	hERG protect	Kir21 inh	KCNK3 inh	KCNK9 inh	KCNQ1 block	KCNQ1 act	KCNK3 confirm	KCNK3 uninduced
COC(=O)C1CCN(C(=O)COC(=O)c2cc(-c3ccccc3)nc3ccc(OC)cc23)CC1	·	·	-12*	·	·	·	105*	i
Fc1ccccc1-c1nc(-c2ccc(Cl)cc2)no1	-10	-1.6	i	i	i	i	·	·
Cc1ccc(S(=O)(=O)Nc2ccccc2C(N)=O)cc1	-11	0.4	i	i	i	i	·	·
CCOc1ccccc1OCCCOc1ccc([N+](=O)[O-])cc1Cl	3	-0.4	-9.8*	i	i	i	110*	i
O=C(c1c[nH]c(C(=O)C(Cl)(Cl)Cl)c1)c1ccc(F)cc1Cl	-15	0.14	-11*	i	i	8*	88*	i
O=C(CCN1CCc2ccccc21)c1ccc2c(c1)OCCO2	-8	0.86	i	i	i	i	·	·
CC(C)CCn1c(SCC(=O)N2CC(=O)Nc3ccccc32)nc2scc(-c3cccs3)c2c1=O	-8	0.35	i	i	i	i	·	·
Cc1ccc(C(=O)CC2(O)C(=O)N(C)c3ccc(Br)cc32)c(C)c1 (stereo not drawn)	1	-2.4	-9.6*	i	i	i	93*	i
CCc1ccc2[nH]c(=O)c(CN(Cc3ccc4c(c3)OCO4)Cc3nnnn3C3CCCC3)cc2c1	-4	-0.83	-8.7*	i	i	i	128*	0.13*
O=C(N/N=C/c1ccc([N+](=O)[O-])o1)C1CC1	-6	-0.1	i	i	i	i	·	·
COc1ccc(C(=O)CC(Nc2ccc([N+](=O)[O-])cc2)c2ccc(Cl)cc2)cc1 (stereo not drawn)	-19	-0.89	-9.1*	-6.7*	12*	i	132*	0.14*
CCN(CC(=O)NCc1cccs1)C(=O)Cc1ccc(Cl)c(Cl)c1	·	·	i	·	·	·	·	·
CC(=O)Nc1ccc(-n2nnnc2SCC(=O)NCc2cccs2)cc1	-17	-0.4	i	i	i	i	·	·
COc1cc(NC(=O)C(C)Oc2ccccc2)c(OC)cc1NC(=O)c1ccccc1 (stereo not drawn)	-14	0.02	i	i	i	i	·	·
NC(=O)C(c1ccc(Cl)cc1)c1ncc(C(F)(F)F)cc1Cl (stereo not drawn)	-11	-0.56	i	i	i	i	·	·
CCN1/C(=C\C(=S)Nc2ccccc2)Sc2ccccc21	-14	0.14	-9.8*	i	i	i	110*	i
Cc1ccc(C)c(-c2cc(C(=O)Nc3cccnc3)c3ccccc3n2)c1	-9	-0.5	-12*	-8*	6*	i	125*	0.12*
Cc1ccc(OCCOCCN2CCN(C)CC2)c(C(C)(C)C)c1	-10	-1.8	i	i	i	i	·	·
Cc1ccc(CN2CC(C(=O)N3CCN(S(=O)(=O)c4c(F)cccc4F)CC3)CC2=O)cc1 (stereo not drawn)	-8	1.7	i	i	i	i	·	·
CCCc1ccc2oc(C(=O)N(Cc3nccn3C)C(C)C)c(C)c2c1	-7	0.02	-11*	i	i	i	113*	i
COc1cc(C(=O)NC(C)C2CC3CCC2C3)ccc1OC(F)F (stereo not drawn)	·	·	-12*	·	·	·	110*	0.12*
CCc1cc(SC#N)cc(CC)c1NC(=O)CCl	-9	-0.2	i	i	i	i	·	·
C=C(C)CSc1nc(N)cc(=O)[nH]1	-1	-0.07	-21*	i	i	i	67*	i
COc1ccc(COCCN2CCN(S(=O)(=O)c3ccc(C)cc3)CCC2=O)cc1	-6	-0.74	·	i	i	i	·	·
